Measurements taken from the EternaBench riboswitch data.

System: MS2 coat protein
Test: apparent Kd, MS2 coat protein; higher = weaker binding; RNA-MaP array; FMN 200 µM where present
Procedure, shortened: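 On Illumina sequencing-chip clusters, designs were transcribed by stalled E. coli RNA polymerase and titrated with SNAP-549-labelled MS2 coat protein (0.7 or 1.5 nM, doubling to 3 µM), without and then with constant ligand, in 100 mM Tris-HCl pH 7.5, 80 mM KCl, 4 mM MgCl2, BSA, DTT, yeast tRNA and Tween-20. Apparent Kd is the median of filtered per-cluster curve fits to green signal normalised to red-channel RNA signal and control-cluster median Fmax.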

[1] = designed as: OFF switch for flavin mononucleotide, no ligand
[2] = ligand present: flavin mononucleotide, designed as: OFF switch for flavin mononucleotide
[3] = designed as: ON switch for flavin mononucleotide, no ligand
[4] = ligand present: flavin mononucleotide, designed as: ON switch for flavin mononucleotide

Sequence | apparent Kd [1] [nM] | apparent Kd [2] [nM] | apparent Kd [3] [nM] | apparent Kd [4] [nM]
GUGAAGUAAGGAUAUACAUGAGGAUCACCCAUGUGUGGGAAGGUGAUGGGAGUAGGUAGUAGAAGGUACGAGGA | 130 | 76.6 |  | 
GUGACGAUGUAAGGAUAUGCUGAGGAAUACUCAGCAGAAGGUACAUGAGGAUCACCCAUGUAAAUAAUAAUAAAUAAACGUCAC | 15.2 | 24.1 |  | 
GUGAGGUCAGGAUAUGCAUGGCGGGACUUGCGUCGUGGCGUGCAGAAGGGACAUGAGGAUCACCCAUGUGGAGC | 81.6 | 194 |  | 
GUGCACACUCGAGGAUAUCGGAGUUUUCUUCUUCGAGAAGGCGAUUCGUGCCGUGUUAUUUUGGACAUGAGGAUCACCCAUGUG |  |  | 93.3 | 34.5
GUGCAGAUGUAAGGAUAUCGACUGGAUAACAGUCGAGAAGGUACAUGAGGAUCACCCAUGUAAAUGAAAGAUAAUAAACUGCAC | 14.4 | 24.9 |  | 
GUGCAUGUGCGAACUAACCCACAUGAGGAUCACCCAUGUAGGAGAAGGGUCCGGAGGUGCCGUGGACAGGAUAUCCUACGCCUG | 23.2 | 30.9 |  | 
GUGCCUAACUAGAAGGCAGCAUGCAAAGCAUUCUGAGGAUAUGGGUUCCGGAAACGGACAUGAGGAUCACCCAUGUGGCACAAA |  |  | 482 | 34.7
GUGCGAGCCACAGGAUAUCUACAAAUUUACUGUAGAGAAGGGUGACCUCGUGCACCACAUGAGGAUCACCCAUGUAACUAGGCG |  |  | 26.3 | 53
GUGCGGUGAGGAUAUACGUAGGUGAAAAUCUGUGUGUUCCUACAUGAGGAUCACCCAUGUAGAAGGCAUGGCAC | 148 | 45.3 |  | 
GUGCUCAUGUAAGGAUAUGCAGCCGUUUCGGCUGCAGAAGGUACUAUAAUACAUGAGGAUCACCCAUGUCUCUAUAAUUUGGUG |  |  | 113 | 239
GUGCUCGUGUAAGGAUAUGCAGCCGUUUCGGCUGCAGAAGGUACUAUAAUACAUGAGGAUCACCCAUGUCUCUAUAGUUUGGUG |  |  | 27.4 | 33.1
GUGGCCUAGGCACAGGAUAUGUUUCUCGUAACAUGAGGAUCACCCAUGUGCCUUUGAGAUUUUAUGCAGAAGGGUGCACGCCACG |  |  | 488 | 24.3
GUGGCUAGUGCAGGAUAUUAGCGCGUGUAGUGUUGAGAAGGGCACAUGAGGAUCACCCAUGUGAUCAAUCACUGUUAAGGUCGC | 12.7 | 25.3 |  | 
GUGGCUGUUAGGCUUGCGUCGGCGACAGAAGGCCAACAUGAGGAUCACCCAUGUACAAAGACCAUGGAGGAUAUGUUGCCAAUG |  |  | 58.2 | 7.54
GUGGUACAUGAGGAUCACCCAUGUUAGGAUAUCGCGUGAGGUUUUACUUCCGCACACGCGAGAAGGGACGUCUU | 54.9 | 41.6 |  | 
GUGGUCAGACAUGAGGAUCACCCAUGUGGAAUAAAUAACAACUAGGAUAUGUAAUAUAGGAUAUAACAGAAGGAGUGAUUGGUG |  |  | 168 | 138
GUGGUCAGACAUGAGGAUCACCCAUGUGGAAUAAAUAAGGAAUAGGAUAUGGAAUAUAGGAUAUACCAGAAGGGUUGGUUGGUG |  |  | 98.4 | 114
GUGGUGUAGAUACAGGAUAUGUUGCUCGUAACAUGAGGAUCACCCAUGUAUCUAUGAGAUUAAAUGCAGAAGGGUGCACACCACG |  |  | 330 | 23.3
GUGUACAGAGGAUAUACACGAGUAGUUACGAAAGUAACUACACAUGAGGAUCACCCAUGUAGAAGGCUGUACAC | 25 | 30.3 |  | 
GUGUACAGAGGAUAUACAUAAGCAUGGAAACAUGCUACUUCACAUGAGGAUCACCCAUGUAGAAGGCUGUACAC | 14.5 | 15.4 |  | 
GUGUACAGAGGAUAUAUAUGAGCUAGGAAACUAGCAAGAUCACAUGAGGAUCACCCAUGUAGAAGGCUGUACAC | 114 | 1210 |  | 
GUGUACAGAGGAUAUGCACGAGUAGUUACGAAAGUAACUACACAUGAGGAUCACCCAUGUAGAAGGCUGUACAC | 13.2 | 16.9 |  | 
GUGUAGACAGGAUAUGCUUUGAGCAUAUGAGAGUAUGCUCUACAUGAGGAUCACCCAUGUAGAAGGGUCUACAC | 11.9 | 12.5 |  | 
GUGUAGGUAGGAUAUACAUGAGGAUCACCCAUGUGAAUAAGAUAGAAUAAGAUAAAGUGUAGAAGGACUAGUGU | 37 | 28.8 |  | 
GUGUAGUCAGGAUAUACAUAGGAAGAGAAGAGAAGAUAAGUACAUGAGGAUCACCCAUGUAGAAGGGACAGUGU | 30.6 | 29.6 |  | 
GUGUCUUGGGAGAAGGCCGUAUGCAAAGCAUACGGAGGAUAUUCAUACCGGAAACGGACAUGAGGAUCACCCAUGUGGCACAAA |  |  | 947 | 34.8
GUGUGCAGAGGAUAUACAUAGGAAUAUAAUAUAAUAUAAUUACAUGAGGAUCACCCAUGUAGAAGGCUGAGUGU | 23.8 | 26.8 |  | 
GUGUGUUGCGGGCAGGAUAUGUACUUGAGUACAUGAGGAUCACCCAUGUGCGGGUGUUUCACCCGACAGAAGGGCCUAUCGCGAC |  |  | 977 | 309

Sequence | apparent Kd [1] [nM] | apparent Kd [2] [nM] | apparent Kd [3] [nM] | apparent Kd [4] [nM]
GUGUUACAUGAGGAUCACCCAUGUUGUUGUAGAUAAGGAUAUAUGGGAACGAGAGAAAUAAUAGAAGGUAUUAGGC |  |  | 71.2 | 67.7
GUGUUUGAUGAGGAUAUCGAUGUGGGUACAUAGCGAGAAGGCAUUACAUGAGGAUCACCCAUGUAGUGUGGGUU | 25 | 56.7 |  | 
GUUAACGCAUGAGGAUAUGCUCGCAUUUCAAGAGCAGAAGGUAUGUCUAUAGACAUGAGGAUCACCCAUGUAUUUAUCAUUGAA |  |  | 245 | 39.6
GUUAAGAACUAAGGAUAUUGAAUACAUAUGUUUAACAUGAGGAUCACCCAUGUGGGUUGCGGUGUCGAGAAGGUAGAAUAAUAG |  |  | 201 | 195
GUUAAGGUAGGAUAUACGAUAAGAUAGGGUAGAUAUAUAACACAUGAGGAUCACCCAUGUAGAAGGACCAAUUG | 38.3 | 105 |  | 
GUUAAUUAGUGAGGAUAUACAGAAAUUAAAACUGUAGAAGGCACAUUCCUCAAGACAUGAGGAUCACCCAUGUGAUAAUAAGAU | 35.2 | 127 |  | 
GUUACAUGAGGAUCACCCAUGUAUGUGUGGGAGUAAGUGUCUUAGGAUAUCUAUCAUUUAAUAUAAGAGAAGGAAGAUUGUUGU |  |  | 109 | 140
GUUAGUUAAGGAUAUACAGGGAGCUGCGGCGUCUCGCCGCAACAUGAGGAUCACCCAUGUAGAAGGUGACCUUU | 529 | 406 |  | 
GUUAUUAUUAGUUCAUACUAUAAGAUAGAAGGUGAAUAAUUGACAUGAGGAUCACCCAUGUAAUUCAAGGAUAUGUAGAUACUC |  |  | 32 | 17.6
GUUAUUAUUAGUUCAUACUAUAAGAUAGAAGGUGAUUUAUUGACAUGAGGAUCACCCAUGUAAUUCAAGGAUAUGUAGAUACUC |  |  | 374 | 248
GUUAUUGACAAGAAGGCAUACAUGAGGAUCACCCAUGUUCUACAUGGAUAAUGAGGAUAUUGCCAAUACAUGAGGAUCACCCAG | 68.3 | 77.5 |  | 
GUUCGUUUGAUAGGAUAUCGCUAUACAUGAGGAUCACCCAUGUUUACCACGCUGGUUUUUCGUACCGAGAAGGAUUCUGAUGAU |  |  | 40.2 | 36.2
GUUGGAUGAGGAUAUCGAGGUUAGUACAUGAGGAUCACCCAUGUUAUCCAGGUGUCGGUUCGAGAAGGCAUUGGAC | 32.6 | 114 |  | 
GUUGGGCCUCCCUCUCCACGUUCAACAUGAGGAUCACCCAUGUAGGAUAUCGUUUGUUUUUUUUACGAGAAGGGCGUACUUCCC | 8.99 | 8.06 |  | 
GUUGUUUCUGAGGAUAUUAUUUUUUUCGAUUGAUAAGAAGGCAGUACAUGAGGAUCACCCAUGUGGGUUGUUUG | 54.5 | 164 |  | 
GUUUAGUGAGGAUAUGUGGCAUCGCCCGAGCGCGGUCGGCUACAGAAGGCACAUGAGGAUCACCCAUGUUUCUC | 38.6 | 585 |  | 
GUUUAUUUACAGAAGGUGUUUUACAUGAGGAUCACCCAUGUUUAAAGGUAUAAAGAAUUUAUUUACAAGGAUAUGUACAAUUUU |  |  | 34.1 | 22.1
GUUUCACAUGAGGAUCACCCAUGUGAGGAUAUGGUUUCGCUGGCCGUAGCCAGUGGAACCAGAAGGCGCGUGAU | 60.7 | 71.1 |  | 
GUUUUACAUGAGGAUCACCCAUGUGAGGAUAUAUUGUUAUUUUUGAUAUUUUUUGGUGGUAGAAGGCGCGUGAU | 36.4 | 32.7 |  | 
GUUUUAUAAGAGAAGGAGGACUUCAUGAGGAUCACCCAUGUGUUAGUACUUAGGAUAUUUGAUAACAUGAGGAUCACCCAUGUC |  |  | 27.6 | 27.7
GUUUUCGCAUGAGGAUAUGCUCGCAUUUCAAGAGCAGAAGGUAUGUCUAUAGACAUGAGGAUCACCCAUGUAUUUAUCAUUGAA |  |  | 273 | 118
UAAAAGGAAGGAUAUACACUUCAAAACCUCAUGUGACUUUCACAUGAGGAUCACCCAUGUAGAAGGUCCAAGGC | 24 | 33.9 |  | 
UAAACAUGAGGAUCACCCAUGUAAUGAUCGGUUGAUGAAAGUGAGGAUAUACAAAAUUUUAUGGAGUAGAAGGCACUGGGUUCU |  |  | 49.9 | 40.3
UAAACGUUCUAGAAGGUGCUAGCGAUAAGCUAGCAAGGAUAUAGACAUGAGGAUCACCCAUGUCUUUGUGACAUCGACAUACUU | 9.03 | 12.1 |  | 
UAAAUCGGAGGAUAUACAUGAGGAUCACCCAUGUAAUCGCGUUGGCAUCGGUGGGUUAGUAGAAGGCUGUAAAU | 30.5 | 45.3 |  | 
UAAAUCUUGUAAGGAUAUACACGAGAUUCAAGUGUAGAAGGUACUUACAUGAGGAUCACCCAUGUAUACAUGGAUAUUAGAUAU |  |  | 142 | 38.9
UAAAUUAUACAAGGAUAUCUAUCGUAGUUUAGACUUACAUGAGGAUCACCCAUGUUAAUAUGUUUAGAGAAGGUGUAUUUUCAG |  |  | 43.3 | 22.5
